Laboratory results published in ChEMBL document CHEMBL5376013, “Design, synthesis and biological evaluation of novel morpholinopyrimidine-5-carbonitrile derivatives as dual PI3K/mTOR inhibitors” (RSC Med Chem, 2024).

How the values were obtained:
Assay type in all cases: functional
Details in all cases: read-out: GI
KM12 = test: Antitumor activity against human KM12 cells assessed as growth inhibition at 10 uM relative to control
Method in brief: (§1)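 After drug addition, plates were incubated 48 h at 37 °C under 5% CO2. Adherent cells were fixed with cold TCA (10% final, 60 min, 4 °C) and suspension cells with 16% final TCA. Staining used 0.4% SRB in 1% acetic acid, solubilized in 10 mM trizma, read at A515. Percent growth was calculated from time-zero, control and treated absorbances.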

SNB-75 = test: Antitumor activity against human SNB-75 cells assessed as growth inhibition at 10 uM relative to control
Method in brief: (§2)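 Drug exposure 48 h at 37 °C, 5% CO2. Adherent cells fixed with cold TCA (10% final), suspension cells with TCA (16% final). Stained with 0.4% SRB in 1% acetic acid, dissolved in 10 mM Tris, A515. Growth relative to time-zero and untreated control.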

HOP-62 = test: Antitumor activity against human HOP-62 cells assessed as growth inhibition at 10 uM relative to control; method in brief: as §1
SW-620 = test: Antitumor activity against human SW-620 cells assessed as growth inhibition at 10 uM relative to control; method in brief: as §2
SF-295 = test: Antitumor activity against human SF-295 cells assessed as growth inhibition at 10 uM relative to control; method in brief: as §1
RPMI-8226 = test: Antitumor activity against human RPMI-8226 cells assessed as growth inhibition at 10 uM relative to control; method in brief: as §1
HCT-116 = test: Antitumor activity against human HCT-116 cells assessed as growth inhibition at 10 uM relative to control; method in brief: as §1
OVCAR-4 = test: Antitumor activity against human OVCAR-4 cells assessed as growth inhibition at 10 uM relative to control; method in brief: as §1
UACC-257 = test: Antitumor activity against human UACC-257 cells assessed as growth inhibition at 10 uM relative to control; method in brief: as §2
HOP-92 = test: Antitumor activity against human HOP-92 cells assessed as growth inhibition at 10 uM relative to control; method in brief: as §1
OVCAR-3 = test: Antitumor activity against human OVCAR-3 cells assessed as growth inhibition at 10 uM relative to control; method in brief: as §1
MDA-MB-468 = test: Antitumor activity against human MDA-MB-468 cells assessed as growth inhibition at 10 uM relative to control; method in brief: as §1
Malme-3M = test: Antitumor activity against human Malme-3M cells assessed as growth inhibition at 10 uM relative to control; method in brief: as §1
M14 = test: Antitumor activity against human M14 cells assessed as growth inhibition at 10 uM relative to control; method in brief: as §1

SMILES	inhibition of growth at 10 µM (KM12) [%]	inhibition of growth at 10 µM (SNB-75) [%]	inhibition of growth at 10 µM (HOP-62) [%]	inhibition of growth at 10 µM (SW-620) [%]	inhibition of growth at 10 µM (SF-295) [%]	inhibition of growth at 10 µM (RPMI-8226) [%]	inhibition of growth at 10 µM (HCT-116) [%]	inhibition of growth at 10 µM (OVCAR-4) [%]	inhibition of growth at 10 µM (UACC-257) [%]	inhibition of growth at 10 µM (HOP-92) [%]	inhibition of growth at 10 µM (OVCAR-3) [%]	inhibition of growth at 10 µM (MDA-MB-468) [%]	inhibition of growth at 10 µM (Malme-3M) [%]	inhibition of growth at 10 µM (M14) [%]
CSc1nc(O)c(C#N)c(-c2ccc(Cl)cc2)n1	< 1	11.3	< 1	< 1	< 1	< 1	< 1	< 1	< 1	24.7	< 1	< 1	< 1	< 1
CSc1nc(Cl)c(C#N)c(-c2ccc(Cl)cc2)n1	< 1	26.8	< 1	< 1	< 1	< 1	< 1	< 1	< 1	< 1	< 1	< 1	< 1	< 1
N#Cc1c(-c2ccc(Cl)cc2)[nH]c(=S)[nH]c1=O	< 1	14.7	< 1	< 1	< 1	< 1	< 1	< 1	< 1	< 1	< 1	< 1	< 1	< 1
N#Cc1c(-c2ccc(Cl)cc2)nc(NN2C(=O)CCC2=O)nc1N1CCOCC1	< 1	33.9	< 1	< 1	< 1	< 1	< 1	< 1	< 1	< 1	< 1	< 1	< 1	< 1
N#Cc1c(-c2ccc(Cl)cc2)nc(N2NC(=O)CC2=N)nc1N1CCOCC1	< 1	24.3	< 1	< 1	< 1	< 1	< 1	< 1	< 1	12.6	< 1	< 1	58	< 1
N#Cc1c(-c2ccc(Cl)cc2)nc(N/N=C/c2cccc(F)c2)nc1N1CCOCC1	16	35.8	10.3	< 1	< 1	22.3	< 1	< 1	< 1	< 1	< 1	< 1	< 1	< 1
CC1=NN(c2nc(-c3ccc(Cl)cc3)c(C#N)c(N3CCOCC3)n2)C(=O)C1	< 1	43.5	12.6	14.8	< 1	42.9	< 1	48.5	< 1	93.7	49.8	< 1	< 1	10
CSc1nc(-c2ccc(Cl)cc2)c(C#N)c(N2CCOCC2)n1	< 1	47.8	15.7	< 1	< 1	17.9	< 1	18.2	< 1	21.1	< 1	< 1	11	< 1
N#Cc1c(-c2ccc(Cl)cc2)nc(N/N=C2/C(=O)Nc3ccccc32)nc1N1CCOCC1	< 1	21	< 1	10.1	< 1	< 1	10.5	< 1	< 1	< 1	< 1	< 1	< 1	< 1
N#Cc1c(-c2ccc(Cl)cc2)nc(NN2C(=O)c3ccccc3C2=O)nc1N1CCOCC1	< 1	15.4	< 1	< 1	< 1	< 1	< 1	< 1	< 1	< 1	< 1	< 1	< 1	< 1
N#Cc1c(-c2ccc(Cl)cc2)nc(N/N=C2/C(=O)Nc3ccc(Cl)cc32)nc1N1CCOCC1	< 1	31.3	< 1	< 1	< 1	< 1	< 1	< 1	< 1	10.5	< 1	< 1	11.2	< 1
N#Cc1c(-c2ccc(Cl)cc2)nc(N/N=C/c2cccc(Br)c2)nc1N1CCOCC1	19	23.2	< 1	68.5	< 1	44	38.5	12.6	13.5	28.8	< 1	23.3	< 1	37.6
Cc1cc(C)n(-c2nc(-c3ccc(Cl)cc3)c(C#N)c(N3CCOCC3)n2)n1	< 1	40.1	19.9	< 1	< 1	15.4	17	< 1	< 1	24.7	12.1	< 1	< 1	< 1
N#Cc1c(-c2ccc(Cl)cc2)nc(NN)nc1N1CCOCC1	< 1	26.9	14.4	< 1	< 1	< 1	< 1	< 1	< 1	10.6	< 1	< 1	< 1	< 1
N#Cc1c(-c2ccc(Cl)cc2)nc(N/N=C2/C(=O)Nc3ccc(Br)cc32)nc1N1CCOCC1	< 1	< 1	< 1	< 1	< 1	< 1	16.8	< 1	< 1	< 1	< 1	< 1	< 1	< 1
